A selection: hits, their analogues and other compounds. The true share with any hit is near 3.5%.
MrgX1 antag: antagonists of human MrgX1 receptor. MRGX1-HEK293 calcium flux, Fluo-4, BAM8-22 antagonism; stronger effect = lower value. B-score at 10 µM. 310,000 tested, 1.3% active;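 active means calcium-response B-score plate-corrected more than 3 library SD below zero, starting fluorescence within 5 deviations, no agonist response on first addition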;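 further: peak minus trough fluorescence over baseline after final BAM8-22 challenge near maximal dose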
Target sequence (Q96LB2 whole entry, looked up): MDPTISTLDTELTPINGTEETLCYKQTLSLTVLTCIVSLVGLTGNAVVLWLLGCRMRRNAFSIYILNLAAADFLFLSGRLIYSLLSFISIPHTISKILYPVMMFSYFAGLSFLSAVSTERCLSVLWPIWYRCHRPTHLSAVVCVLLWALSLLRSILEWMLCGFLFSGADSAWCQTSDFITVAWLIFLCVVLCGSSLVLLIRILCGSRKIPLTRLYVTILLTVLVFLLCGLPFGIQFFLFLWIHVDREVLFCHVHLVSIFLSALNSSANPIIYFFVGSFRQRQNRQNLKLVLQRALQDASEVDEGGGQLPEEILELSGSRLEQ
RGS4 inh: human RGS4 inhibition; P49798; HEK293 M3R/RGS4 inducible, Fluo-4 calcium flux; stronger effect = higher value; triggered by carbachol at its EC20; B-score at 10 µM; 310,000 tested, 0.45% active;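 active means B-score, a plate-corrected calcium signal, over three deviations above library mean, with baseline fluorescence within five deviations of library mean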;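 further: RGS4 expression induced by doxycycline in cells with stable M3 receptor; B-score is computed from the integrated fluorescence ratio over baseline after carbachol; higher B-score means a larger calcium signal and so more RGS4 inhibition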
Target sequence (P49798 whole entry, looked up): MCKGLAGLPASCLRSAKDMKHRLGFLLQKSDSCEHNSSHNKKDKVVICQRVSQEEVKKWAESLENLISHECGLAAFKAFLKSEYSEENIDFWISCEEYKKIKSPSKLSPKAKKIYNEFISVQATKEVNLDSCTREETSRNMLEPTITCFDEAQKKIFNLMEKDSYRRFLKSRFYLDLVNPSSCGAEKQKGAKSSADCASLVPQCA
MrgX1 ag: agonists of human MrgX1 receptor | MrgX1-HEK293 cells, Fluo-4 calcium fluorescence, agonist mode; stronger effect = higher value | 310,000 tested, 0.44% active | Q96LB2 | B-score at 10 µM;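 active means calcium response B-score plate-corrected fluorescence ratio at least 3 library SD, with starting fluorescence B-score inside 5 SD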
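Test system: Stable human MrgX1 HEK293 cell line | Schedule: Overnight plating before 1 h dye loading | Read-out basis: Baseline-normalised fluorescence change ratio, B-scored | Detection: Kinetic calcium dye fluorescence, Fluo-4 NW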
RGS4 act: RGS4 potentiation or activation | HEK293 M3R/inducible RGS4, carbachol calcium flux Fluo4; stronger effect = lower value | 310,000 tested, 0.92% active | AID 463111 | B-score at 10 µM;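 active means B-score of the integrated calcium signal more than 4 SD below the library mean, with starting fluorescence not abnormally high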;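 further: negative B-score means reduced calcium response which marks RGS4 activation or potentiation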
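System – HEK293 FlpIn-TREx cells, stable M3R, doxycycline-inducible RGS4 · Reagent – ECmax carbachol challenge · Times – compound preincubation 20 min at room temperature before agonist · Technique – Fluo4 fluorescence kinetic imaging of calcium · Measure – B score of integrated Fluo4 ratio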
MrgX1 allo act: human MrgX1 positive allosteric modulation, primary screen. B-score at 10 µM. 310,000 tested, 0.63% active. AID 588675. MrgX1-HEK293, Fluo-4 calcium flux, FDSS; stronger effect = higher value;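 active means plate-corrected calcium response at least 3 library SD above typical, normal starting fluorescence, not activating the receptor alone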;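 further: compound read alongside a low EC10 to EC30 dose of BAM8-22 agonist; peak minus trough fluorescence over baseline measured at the second addition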
MrgX1 PAM conf: human MrgX1 positive allosteric modulation, re-confirmation. shares compounds with MrgX1 allo act. MrgX1-HEK293, Fluo-4 calcium fluorescence, FDSS. 1,200 tested, 13% active. activation (ratio percentage), % at 10 µM. AID 602413;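 active means ratio at least 3 SD above the weak peptide control, stable starting fluorescence, no direct agonism earlier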;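 further: compound followed by low BAM8-22 agonist challenge near EC20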
HEK293 Ca flux: counter-screen for MrgX1 antagonists: effect in parental HEK293 cells | shares compounds with MrgX1 antag | Fluo-4 calcium fluorescence, FDSS | fluorescence ratio F(max-min)/F0 at 10 µM | 4,000 tested, 2% active | AID 624111;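 active means duplicate-averaged calcium fluorescence ratio at least three times the standard deviation of buffer wells, a nonspecific response in parental cells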
HEK293 Ca counter: activity in parental HEK293 cells without MrgX1; shares compounds with MrgX1 antag; parental HEK293 calcium flux, Fluo-4 fluorescence ratio; stronger effect = higher value; fluorescence ratio F(max-min)/F0 at 10 µM; 4,000 tested, 0.4% active; AID 624114;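 active means calcium fluorescence ratio, averaged over duplicates, at least 3 SD of the buffer-well ratio, meaning a nonspecific response in receptor-free cells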;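 further: untransfected parental HEK293 lacking MrgX1 used as counterscreen for MrgX1 allosteric activators; fluorescence change taken during the second addition on a kinetic imager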
HEK293 Ca cntr2: MrgX1 activator counter-screen hit in parental HEK293 cells; 4,000 tested, 8.7% active; Fluo-4 calcium fluorescence (FDSS); stronger effect = higher value; shares compounds with MrgX1 antag; fluorescence ratio F(max-min)/F0 at 10 µM;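 active means calcium fluorescence ratio at least three times the spread of buffer wells, meaning a non-specific response in parental cells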
Large screens that a line does not name were inactive (follow-up assays come after a bar, where shown).

O=C(NCCc1cn2ccccc2n1)c1cc(COc2ccc3ncccc3c2)on1	MrgX1 allo act 8.93 | MrgX1 PAM conf 5.7% | HEK293 Ca flux inactive | HEK293 Ca counter inactive | HEK293 Ca cntr2 inactive
CCN(CC)S(=O)(=O)c1ccc(N2CCN(S(=O)(=O)c3ccccc3)CC2)nc1	none (no result: MrgX1 antag, MrgX1 ag, MrgX1 allo act)
Cn1c(=O)c2c(nc(N3CCCCCC3)n2Cc2cccc3ccccc23)n(C)c1=O	MrgX1 allo act 7.5 | MrgX1 PAM conf inactive | HEK293 Ca flux inactive | HEK293 Ca counter 51 | HEK293 Ca cntr2 inactive
O=C(c1ccc(Br)cc1)N1CCN(Cc2ccccc2)CC1	MrgX1 allo act 6.45 | MrgX1 PAM conf inactive | HEK293 Ca flux inactive | HEK293 Ca counter inactive | HEK293 Ca cntr2 inactive
CCOC(=O)CC1CCCCN1C(=O)CCCn1nnnc1CN1CCC(C)CC1 (stereo not drawn)	none
FC(F)Sc1ccc(NC(=S)NC2CCCC2)cc1	MrgX1 allo act 6.85 | MrgX1 PAM conf inactive | HEK293 Ca flux inactive | HEK293 Ca counter inactive | HEK293 Ca cntr2 inactive
NNc1nc(-c2ccccc2Cl)nc2sc3c(c12)CCCC3	MrgX1 allo act 32 | MrgX1 PAM conf inactive | HEK293 Ca flux inactive | HEK293 Ca counter inactive | HEK293 Ca cntr2 inactive
OC(COCc1ccc(Cl)cc1)CN1CCc2ccccc2C1 (stereo not drawn)	none
COCc1cc(Sc2ccc(Cl)cc2)nc(-c2ccccc2)n1	MrgX1 allo act 14 | MrgX1 PAM conf inactive | HEK293 Ca flux inactive | HEK293 Ca counter inactive | HEK293 Ca cntr2 inactive
CSc1nnc(-c2ccccc2N=Cc2c(C)[nH]n(-c3ccc4ccccc4c3)c2=O)c(=O)[nH]1	MrgX1 allo act 12 | MrgX1 PAM conf inactive | HEK293 Ca flux inactive | HEK293 Ca counter inactive | HEK293 Ca cntr2 inactive
O=C(Oc1ccnc2cc(Cl)ccc12)N1CCCCCC1	MrgX1 allo act 15.2 | MrgX1 PAM conf inactive | HEK293 Ca flux inactive | HEK293 Ca counter inactive | HEK293 Ca cntr2 inactive
CC(=O)c1ccc(NC(=O)Nc2ccc3c(c2)nc(C)n3C)cc1	MrgX1 allo act 8.8 | MrgX1 PAM conf inactive | HEK293 Ca flux inactive | HEK293 Ca counter inactive | HEK293 Ca cntr2 inactive
COc1ccc(NC(=O)c2cc(C)n(Cc3cccs3)c2C)cc1	none
CN(C)S(=O)(=O)c1ccc(Cl)c(NC(=O)COC(=O)CN2C(=O)C3CCCCC3C2=O)c1 (stereo not drawn)	MrgX1 allo act 8.99 | MrgX1 PAM conf inactive | HEK293 Ca flux inactive | HEK293 Ca counter inactive | HEK293 Ca cntr2 inactive
O=C(COc1ccccc1Cl)NCCC1=CCCCC1	MrgX1 allo act 18 | MrgX1 PAM conf inactive | HEK293 Ca flux inactive | HEK293 Ca counter inactive | HEK293 Ca cntr2 inactive
COc1cccc(/C=C2\SC(=S)N(CCCC(=O)N(CCO)c3ccccc3)C2=O)c1	none
CCOC(=O)C1CCN(C(=O)C2CCN(c3nnc(-n4cccc4)s3)CC2)CC1	none
O=C(O)C1CCCN(S(=O)(=O)c2ccc(Br)s2)C1 (stereo not drawn)	MrgX1 allo act 6.6 | MrgX1 PAM conf inactive | HEK293 Ca flux inactive | HEK293 Ca counter inactive | HEK293 Ca cntr2 inactive
COc1ccc(OC)c(N(CC(=O)N2CCN(c3cc(Cl)ccc3C)CC2)S(C)(=O)=O)c1	MrgX1 allo act 29 | MrgX1 PAM conf 93% | HEK293 Ca flux inactive | HEK293 Ca counter inactive | HEK293 Ca cntr2 54
CC(C)N1C(=O)CCC1C(=O)N1CCN(c2ccc(F)cc2)CC1 (stereo not drawn)	none
OCCCCCNc1ncnc2ccccc12	MrgX1 allo act 22.5 | MrgX1 PAM conf inactive | HEK293 Ca flux inactive | HEK293 Ca counter inactive | HEK293 Ca cntr2 inactive
O=C(CCc1nnc(Cc2c[nH]c3ccccc23)o1)NC1CCCC1	MrgX1 allo act 16 | MrgX1 PAM conf inactive | HEK293 Ca flux inactive | HEK293 Ca counter inactive | HEK293 Ca cntr2 inactive
CCNc1nc(NCC)n2c(SCC(=O)Nc3ccccc3C(F)(F)F)nnc2n1	none
CC(=O)c1sc2nc(C)c3c(c2c1N)CCCC3	MrgX1 allo act 9.7 | MrgX1 PAM conf inactive | HEK293 Ca flux inactive | HEK293 Ca counter inactive | HEK293 Ca cntr2 inactive
Cc1ccc(C)n1-n1cnc2sc(-c3ccccc3)cc2c1=O	MrgX1 allo act 7.8 | MrgX1 PAM conf inactive | HEK293 Ca flux inactive | HEK293 Ca counter inactive | HEK293 Ca cntr2 inactive
COc1cc(C(=O)O)ccc1OCc1c(C)noc1C	none
COc1ccccc1N(CC(=O)NCCSCc1ccccc1)S(C)(=O)=O	none
O=C(CN1CCN(C/C=C/c2ccccc2)CC1)NCc1ccccc1	none
O=C(OCc1ccccc1Cl)C1CC(=O)N(Cc2ccco2)C1 (stereo not drawn)	none
CC1CC(=O)Nc2ccccc2N1S(=O)(=O)c1cccc(F)c1 (stereo not drawn)	none
CCn1c(CCNC(=O)c2ccc(Cl)cc2)n[nH]c1=S	none
O=C(O)c1c2c(nc3ccccc13)/C(=C/c1ccc(OC(F)F)cc1)CCC2	none
CCCCn1c(SCC(=O)N2CCOCC2)nnc1-c1ccoc1C	none
CCOC(=O)c1nn(-c2ccc(F)cc2)cc1O	MrgX1 allo act 8.43 | MrgX1 PAM conf inactive | HEK293 Ca flux inactive | HEK293 Ca counter inactive | HEK293 Ca cntr2 inactive
O=C1c2ccccc2C(=O)N1c1ccc(Cl)cc1	none
COC(=O)c1cccc(C(=O)N2CCC(CO)(CCc3ccccc3)CC2)c1	none
COc1cccc(CN(CC(=O)NCc2ccco2)C(=O)CNS(=O)(=O)c2ccccc2)c1	none
N#CC1=C2N=C(N)c3c(sc4c3CCCCC4)N2C2=C(C(=O)CCC2)C1c1ccccc1 (stereo not drawn)	none
O=C1Nc2ccccc2/C1=C\C(=O)c1ccccc1	none
COCc1cc(Sc2ccc(Cl)cc2)nc(C)n1	MrgX1 allo act 8.4 | MrgX1 PAM conf inactive | HEK293 Ca flux inactive | HEK293 Ca counter inactive | HEK293 Ca cntr2 inactive
CCOc1ccccc1NC(=O)Cc1coc2ccc(C)cc12	MrgX1 allo act 14 | MrgX1 PAM conf inactive | HEK293 Ca flux inactive | HEK293 Ca counter inactive | HEK293 Ca cntr2 inactive
